Runt-SMMHC FRET: inhibitors of RUNX1 Runt–CBFb-SMMHC binding, primary screen, biochemical, FRET, Cerulean-Runt, Venus-CBFb-SMMHC, uHTS. Cerulean-Runt/Venus-CBFb-SMMHC FRET ratio 530/480, 1 h. Runt-related transcription factor 1 (Homo sapiens) + Core-binding factor subunit beta …. inhibition, % at 20 µM. 0.74% of 220,000 active. AID 1434, 2008;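 active = mean inhibition across duplicate retests at 20 µM reaching about 50%, limit read from the data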;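 also: 0% = DMSO wells and 100% = wells with excess untagged CBFb-SMMHC; inhibitors lower the FRET ratio by blocking Runt binding to CBFb-SMMHC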
LANA-H2A inh: blockers of LANA interaction with H2A/H2B – biochemical, FP readout, HTS, primary screen; cell-free LANA-H2A/H2B peptide, fluorescence polarization; inhibition, % (concentration not given with the values); 0.6% of 320,000 active; AID 2629, 2010; in the data active = inhibition mostly above about 10%, no sharp cut-off; inactive = mostly below about 6.7%
MEX-5 binding: MEX-5 zinc finger RNA-binding disruptors – biochemical, C. elegans, fluorescence polarization, MLPCN library, primary screen. 0.38% of 300,000 active. Zinc finger protein mex-5 (Caenorhabditis elegans), Q9XUB2. MEX-5/FITC-TCR2 RNA binding; stronger effect = lower value. activity score (negative = inhibition of binding), % at 10 µM;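 active = inhibition past about -25% in most replicates, and total fluorescence under double the plate's negative control median, limit read from the data; inconclusive = replicates evenly split on the limit, or fluorescence at least double controls; inactive = too little inhibition in most replicates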;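 also: 0% = DMSO and -100% = 5 µM competing unlabeled TCR2 RNA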
RanGTP-Impb inh: inhibitors of RanGTP-importin-beta interaction, primary screen, biochemical, FRET, CFP-Ran, YFP-importin-beta, homogeneous | Ran GTPase (GTP-bound) - importin-beta complex | cell-free CFP-Ran/YFP-importin-beta FRET ratio | inhibition, % (no concentration beside the values) | 1.1% of 300,000 active;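 active = more than half of the replicate wells show a fall in the fluorescence ratio signal beyond about 16%, limit read from the data, passing the limit was not always enough; inconclusive = exactly half of the replicate wells pass the set limit; inactive = fewer than half of replicates pass the limit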;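 also: 0% = DMSO wells and 100% = Ran loaded with GDP instead of GTP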
EBV gp42 inh: Epstein-Barr virus gp42 inhibitors, primary screen, biochemical, uHTS, fluorescence polarization. Glycoprotein 42 (Epstein-Barr virus (strain AG876)), Q1HVG2. Fluorescence polarization binding assay, mP read-out. inhibition, % (tested at 21.74 µM). 0.42% of 220,000 active; in the data active = inhibition above about 50%
Runt-CBFb FRET: inhibitors of RUNX1 Runt–CBFb binding, primary screen, biochemical, FRET, Cerulean-Runt, Venus-CBFb, uHTS. Runt-related transcription factor 1 (Homo sapiens) + Core-binding factor subunit beta …. Cerulean-Runt/Venus-CBFb FRET ratio 530/480, 1 h. inhibition, % at 20 µM. 0.46% of 220,000 active. AID 1496, 2009;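 active = inhibition over about 50% at 20 µM in the single-dose screen, limit read from the data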;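 also: 0% = DMSO wells and 100% = excess unlabeled CBFb competitor control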
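Schedule: protein complex preformed 1 h, compound exposure 1 h, room temperature, dark; test system: Cerulean-labeled Runt domain protein; amount: 100 nM per protein; buffer or medium: Tris 50 mM pH 7.5, KCl, K2SO4, 0.01% BSA; read-out: loss of energy transfer signal; detection: FRET fluorescence; controls: 5 µM unlabeled CBFb as full-inhibition high control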
* = called active by the depositor; ? = inconclusive; · = not tested or not shown; ! = not confirmed by another sample. Shown are actives, neighbours in structure and some others; about 2.4% of the full set was active somewhere.

SMILES	Runt-SMMHC FRET	LANA-H2A inh	MEX-5 binding	RanGTP-Impb inh	EBV gp42 inh	Runt-CBFb FRET
CCOc1ccc(CC2c3cc(OCC)c(OCC)cc3CCN2C(=O)CN2CCN(C)CC2)cc1OCC (stereo not drawn)	-4	1	1	-1	-3	2
N#CC1C(C#N)N2CCCN2C1c1ccc(Cl)cc1 (stereo not drawn)	3	2	1	-1	1	-3
CC(=O)N1CCN(c2nc(-c3ccco3)c3c(c2C#N)CC(C)(C)SC3)CC1	-42	7	-3	16*	6	-12
Cc1ccc(C)c(C2C(=O)c3ccccc3C2=O)c1	·	-2	-2	-1	·	·
COc1ccc(Cn2c(=N)c(C(=O)NCC3CCCO3)cc3c(=O)n4ccccc4nc32)cc1 (stereo not drawn)	·	4	-12	23*	·	·
COCCNC(=O)/C=C/c1c(Cl)cccc1Cl	-2	0	1	0	0	-2
Nc1cccc2c1C(=O)N(C(=O)/C=C/c1ccc(F)cc1)C2=O	86*	-4	-1	5	13	-58
Cc1ccc(-c2nc(-c3nccc4ccccc34)oc2-c2ccccc2)cc1	72*	-5	-2	1	-4	7
CN1CC=C2C(C#N)=C(N)C(C#N)(C#N)[C@H](c3cccc(Cl)c3)C2C1 (stereo partly drawn)	58*	3	-59*	45*	58*	34
COc1ccc(CCN2CC(C(=O)N(C)Cc3ccccc3OC)CCC2=O)cc1 (stereo not drawn)	·	12*	3	-3	·	·
CCN1CCN(Cc2c(O)ccc3c2O/C(=C\c2ccccc2)C3=O)CC1	88*	2	-34*	-2	-1	-65
COc1ccc(OC(=O)COc2ccccc2C)cc1	·	-1	-1	1	·	·
Cc1nn(-c2ccccc2)c2c1cc1c(=O)n(C)c(=O)nc-1n2-c1ccccc1F	23	-2	-3	?	-27	9
CC(C(=O)NCc1ccc(Cl)cc1)n1cccc1C(=O)c1ccccc1 (stereo not drawn)	·	19*	-2	2	·	·
CO/C=C\C=C/c1nnn(-c2ccc(Cl)cc2)n1	2	2	1	4	-26	5
O=C(N/N=C/c1ccc(-c2cccc([N+](=O)[O-])c2)o1)c1ccc([N+](=O)[O-])cc1	-3	0	-35*	2	-8	2
Cc1cccn2c(=O)c3cc(C(=O)NC4CCCC4)c(=N)n(Cc4ccc(F)cc4)c3nc12	·	8	-5	178*	·	·
CC(C)(C)c1nn(-c2ccccc2)c2[nH]c(=O)c(CNCc3ccco3)cc12	-40	0	-27*	-1	-18	-9
COc1ccc(C(=O)NC(=S)NNC(=O)c2cnccn2)cc1	-2	-4	-3	0	-6	8
COc1ccc(S(=O)(=O)N2CCCC(C(=O)NC3CCCC3)C2)cc1OC (stereo not drawn)	·	-1	0	-2	·	·
COc1ccc(-c2onc3ccc(Br)cc23)cc1	-20	-7	-13	-8	127*	14
Cc1cccn2c(=O)c(/C=C(\C#N)C(=O)NCc3ccco3)c(N3CCOCC3)nc12	10	-5	-3	3	-13	78*
COc1cccc2c(=O)cn[nH]c12	5	-1	0	0	-3	-2
Nc1c(C(=O)NC2CCCC2)c2nc3ccccc3nc2n1N	46	3	1	39*	-6	14
Cc1cccc(C)c1NC(=O)C1CCCCN1C (stereo not drawn)	3	25*!	3	-3	-8	0
OC(COc1cccc2ccccc12)CN1CCN(c2ccccc2)CC1 (stereo not drawn)	-2	-4	1	2	-14	0
Cc1ccc2c(c1)CCCN2C(=O)CCc1nc2ccccc2c(=O)[nH]1	·	3	·	·	·	·
